TRPC4 inh – TRPC4 (mouse) channel inhibition; AID 2247; Q9QUQ5; 300,000 tested, 0.39% active; B-score at 10 µM; HEK293 TRPC4beta/mu-opioid, DAMGO-evoked Fluo4 calcium flux; hits give low values;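 active = B-score over 3 SD under the library average, no early fluorescence shift, positive overall ratio signal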
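Assay system – HEK293 line stably carrying TRPC4beta and mu-opioid receptor · Doses – single dose · Detection – Fluo4 calcium-dye fluorescence, kinetic read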
TRPC6 act – activates the mouse TRPC6 cation channel; 310,000 tested, 0.13% active; Q61143; HEK293-TRPC6 membrane potential dye fluorescence; hits give high values; B-score at 10 µM; AID 2550;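 active = B-score of the integrated fluorescence ratio above library mean plus 3 SD, and starting fluorescence ratio within library mean plus 5 SD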;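 also: higher score means more depolarization so channel activation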
Target sequence (Q61143 whole entry, looked up): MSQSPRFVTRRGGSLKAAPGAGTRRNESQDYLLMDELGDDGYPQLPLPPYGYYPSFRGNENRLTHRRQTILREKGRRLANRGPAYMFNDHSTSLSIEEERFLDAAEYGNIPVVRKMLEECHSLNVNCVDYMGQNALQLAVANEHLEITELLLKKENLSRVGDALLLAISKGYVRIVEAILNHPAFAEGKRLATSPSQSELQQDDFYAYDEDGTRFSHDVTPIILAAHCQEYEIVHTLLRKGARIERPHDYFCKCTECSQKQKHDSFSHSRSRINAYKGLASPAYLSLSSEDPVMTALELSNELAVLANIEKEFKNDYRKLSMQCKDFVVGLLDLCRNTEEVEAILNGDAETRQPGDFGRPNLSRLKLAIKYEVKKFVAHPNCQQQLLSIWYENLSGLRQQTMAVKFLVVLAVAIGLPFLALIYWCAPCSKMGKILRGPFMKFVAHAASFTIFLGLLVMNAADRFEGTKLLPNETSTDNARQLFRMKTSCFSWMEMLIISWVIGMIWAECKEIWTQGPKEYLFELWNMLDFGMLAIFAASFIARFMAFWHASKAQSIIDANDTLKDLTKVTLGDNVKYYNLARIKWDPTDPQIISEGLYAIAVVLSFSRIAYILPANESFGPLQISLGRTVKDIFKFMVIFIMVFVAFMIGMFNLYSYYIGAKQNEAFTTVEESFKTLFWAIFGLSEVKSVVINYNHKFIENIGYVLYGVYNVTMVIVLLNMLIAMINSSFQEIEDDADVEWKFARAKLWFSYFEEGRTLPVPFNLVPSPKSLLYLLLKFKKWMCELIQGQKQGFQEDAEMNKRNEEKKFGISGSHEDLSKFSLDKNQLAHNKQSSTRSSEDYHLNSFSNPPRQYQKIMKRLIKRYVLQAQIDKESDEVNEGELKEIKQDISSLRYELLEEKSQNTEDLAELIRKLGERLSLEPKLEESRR
TRPC4 agonist – opens the mouse TRPC4 cation channel | Q9QUQ5 | HEK293 TRPC4beta/mu-opioid, Fluo4 calcium fluorescence; hits give high values | B-score at 10 µM | 310,000 tested, 0.49% active | AID 2237;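 active = B-score above 5 SD of library B-scores, and initial fluorescence ratio not above library mean plus 5 SD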;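 also: positive B-score marks a calcium rise read as TRPC4 activation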
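Technique: kinetic Fluo4 calcium fluorescence; Test system: TRPC4beta and mu-opioid receptor HEK293 stable cells; Measure: B-scored integrated calcium fluorescence ratio; Benchmarks: low control buffer alone, high control maximal DAMGO; Schedule: 45 min room-temperature Fluo4 loading, 110 s read.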
TRPC6 inhibitor – mouse TRPC6 channel inhibition; Q61143; HEK293-TRPC6, membrane potential dye, ACh-evoked depolarization; hits give low values; B-score at 10 µM; 310,000 tested, 1.1% active;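 active = B-score under library mean minus 3 SD, initial fluorescence not abnormally high, positive integrated signal ratio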;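 also: B-score derived from integrated fluorescence ratio over the kinetic read; more negative B-score means stronger inhibition of depolarization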
TRPC4 potent – TRPC4 (mouse) allosteric potentiation; HEK293 TRPC4beta/mu-opioid, DAMGO EC20, Fluo-4 Ca2+ flux; hits give high values; B-score at 10 µM; 310,000 tested, 0.42% active;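 active = B-score of calcium response area above 5 SD of library B-scores, with initial fluorescence ratio within 5 SD of library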
TRPC4 spec 2 – second check of whether TRPC6 inhibitors also affect mouse TRPC4; HEK293 TRPC4/MOR, membrane potential dye fluorescence; channel activated by saturating DAMGO dose; 920 tested, 42% active; shares compounds with TRPC6 inhibitor; inhibition, % at 10 µM;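 active = compounds whose fluorescence signal differed from control wells by over 3 SD, either direction, in both duplicate plates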
TRPC4 spec – selectivity of TRPC6 inhibitors: effect on mouse TRPC4; shares compounds with TRPC6 inhibitor; HEK293 TRPC4/mu-opioid, membrane potential fluorescence; activity change, negative = inhibition, % at 10 µM; 920 tested, 61% active; AID 2777;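 active = rise or fall in signal beyond 3 SD of buffer-only wells in both replicate plates, either sign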;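 also: integrated kinetic ratio of fluorescence range over baseline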
HEK293 MPD ctr 2-1 – parental HEK293 nonspecific activity of TRPC6 inhibitors, second screen. shares compounds with TRPC6 inhibitor. parental HEK293 membrane potential dye fluorescence; maximal acetylcholine challenge after compound addition. signal change vs control, % at 10 µM. 920 tested, 31% active;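 active = membrane potential signal moving either way by over 3 SD of the maximum-effect control, in both duplicate plates, meaning non-specific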
HEK293 MPD ctr-1 – checks TRPC6 inhibitor effects in parental HEK293 cells. shares compounds with TRPC6 inhibitor. parental HEK293 membrane potential dye fluorescence. membrane potential signal change, % at 10 µM. 920 tested, 60% active. AID 2780;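 active = membrane potential signal shifting up or down by more than 3 SD of buffer-only wells, on both duplicate plates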
HEK293 MPD ctr-2 – counter-screen for TRPC6 modulators: effect in parental HEK293 cells; membrane potential dye fluorescence; membrane potential signal change, % at 10 µM; 2,400 tested, 51% active; shares compounds with TRPC6 inhibitor;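 active = membrane potential signal moves up or down beyond 5 SD from buffer-only wells, on both duplicate plates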
HEK293 MPD ctr 2-2 – parental HEK293 nonspecific activity of TRPC6 modulators, second screen | shares compounds with TRPC6 inhibitor | inhibition, % at 10 µM | membrane potential dye fluorescence; after compound, maximal acetylcholine stimulation | 2,400 tested, 14% active | AID 488926;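 active = membrane potential signal drops by more than 5 SD from the mean control signal, in both duplicate plates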
TRPC4 ctr mod – mouse TRPC4 off-target activity of TRPC6 modulators; shares compounds with TRPC6 inhibitor; HEK293 TRPC4/mu-opioid, membrane potential fluorescence; percent change from control (negative = decrease, positive = increase), % at 10 µM; 2,400 tested, 69% active; AID 488927;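 active = membrane potential signal moved up or down beyond 5 SD of buffer control wells, in both duplicate plates, actives on both sides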
TRPC4/MOR inh 2 – second check of whether TRPC6 modulators also affect mouse TRPC4 | shares compounds with TRPC6 inhibitor | HEK293 TRPC4/mu-opioid, membrane potential dye fluorescence; stimulated with maximal-effect DAMGO | inhibition, % at 10 µM | 2,400 tested, 55% active | AID 488928;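 active = drop in membrane potential signal beyond 5 SD of the control wells in both duplicate plates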;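 also: TRPC4 counter screen for TRPC6 hits run under conditions tuned for TRPC6 not TRPC4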
TRPC6 inh conf – mouse TRPC6 inhibitor confirmation | shares compounds with TRPC6 inhibitor | HEK293-TRPC6, membrane potential dye, ACh-evoked depolarization | inhibition, % at 10 µM | 3,300 tested, 43% active | AID 488960;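 active = fluorescence ratio falls more than 5 SD below the full-stimulation control mean, in both duplicate runs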;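 also: integrated fluorescence ratio of peak minus minimum over baseline after agonist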
TRPC6 act confirm – confirmation of mouse TRPC6 activators. shares compounds with TRPC6 inhibitor. HEK293-TRPC6 membrane potential dye fluorescence, FDSS. activation, % at 10 µM. 2,800 tested, 11% active. AID 488961;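 active = ratio signal rise beyond 5 SD above unstimulated control wells' mean, seen in both duplicate runs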
Large screens that a line does not name were inactive (follow-up assays come after a bar, where shown). An excerpt weighted towards active compounds, which were near 2.3% of everything screened.

C/C(=N\N(c1ccccc1)c1ccccc1)c1ccc(O)cc1	none
NC(=O)CCN1CCN(Cc2nc(C(c3ccccc3)c3ccccc3)no2)CC1	TRPC6 inhibitor -7.9 | TRPC4 spec 2 inactive | TRPC4 spec inactive | HEK293 MPD ctr 2-1 inactive | HEK293 MPD ctr-1 inactive | TRPC6 inh conf inactive | TRPC6 act confirm inactive
c1ccc(Nc2nc(N3CCCCC3)nc(N3CCNCC3)n2)cc1	TRPC6 inhibitor -5.6, TRPC4 potent 30 | HEK293 MPD ctr-2 inactive | HEK293 MPD ctr 2-2 inactive | TRPC4 ctr mod 14% | TRPC4/MOR inh 2 58% | TRPC6 inh conf 55%
CCNCCC(=O)N1c2ccccc2Sc2ccc(C(F)(F)F)cc21	TRPC6 inhibitor -6.1 | HEK293 MPD ctr-2 inactive | HEK293 MPD ctr 2-2 94% | TRPC4 ctr mod 9.0% | TRPC4/MOR inh 2 42% | TRPC6 inh conf 84%
COC(=O)Cc1sc(-c2ccccn2)nc1-c1ccccc1	TRPC6 inhibitor -5.66 | HEK293 MPD ctr-2 inactive | HEK293 MPD ctr 2-2 inactive | TRPC4 ctr mod 12.5% | TRPC4/MOR inh 2 inactive | TRPC6 inh conf inactive | TRPC6 act confirm inactive
COC(=O)c1ccc(-c2noc(CN3CCCCC3c3nccn3C)n2)cc1 (stereo not given)	TRPC6 inhibitor -5.1 | HEK293 MPD ctr-2 164% | HEK293 MPD ctr 2-2 inactive | TRPC4 ctr mod 38% | TRPC4/MOR inh 2 36% | TRPC6 inh conf 43%
O=C(NC1CCCC1)C(c1ccccc1)N(Cc1cccnc1)C(=O)Cc1cccs1 (stereo not given)	TRPC6 inhibitor -6.1 | HEK293 MPD ctr-2 194% | HEK293 MPD ctr 2-2 inactive | TRPC4 ctr mod 50% | TRPC4/MOR inh 2 inactive | TRPC6 inh conf inactive
CCOCCCNC(=S)N1CCN(Cc2ccc3c(c2)OCO3)CC1	none
Cc1onc(-c2ccccc2Cl)c1C(=O)Nc1nnc(Cc2ccc(Cl)cc2)s1	TRPC6 inhibitor -6.6 | TRPC4 spec 2 inactive | TRPC4 spec inactive | HEK293 MPD ctr 2-1 inactive | HEK293 MPD ctr-1 inactive | TRPC6 inh conf inactive | TRPC6 act confirm inactive
CC(=O)Oc1cc2c3c(c1)/C(=C1/SC(=S)NC1=O)C(=O)N3C(C)(C)C=C2C	TRPC6 inhibitor -5.72 | HEK293 MPD ctr-2 -111.5% | HEK293 MPD ctr 2-2 inactive | TRPC4 ctr mod -28.0% | TRPC4/MOR inh 2 83.0% | TRPC6 inh conf 58.5% | TRPC6 act confirm inactive
O=C(CN1CCN(c2ccccc2F)CC1)NC(=O)NCc1ccccc1	TRPC6 inhibitor -5.1 | HEK293 MPD ctr-2 inactive | HEK293 MPD ctr 2-2 inactive | TRPC4 ctr mod inactive | TRPC4/MOR inh 2 inactive | TRPC6 inh conf inactive | TRPC6 act confirm inactive
CC1CCN(c2ccc(NC(=O)c3ccc(Br)o3)cc2)CC1	none
CC1CN(S(=O)(=O)c2ccc(C(=O)N(CCCN(C)C)c3nc4c(Cl)cccc4s3)cc2)CC(C)O1 (stereo not given)	TRPC6 inhibitor -7.5 | HEK293 MPD ctr-2 inactive | HEK293 MPD ctr 2-2 inactive | TRPC4 ctr mod -14% | TRPC4/MOR inh 2 68% | TRPC6 inh conf inactive | TRPC6 act confirm inactive
O=C(c1ccco1)N1CCN(Cc2csc(-c3ccccc3Cl)n2)CC1	none
CN(CC(=O)N1CCOCC1)S(=O)(=O)c1ccc2ccccc2c1	none
COC(=O)[C@@H](Cc1c[nH]c2ccccc12)NC(=O)c1ccc2c(c1)OCO2	none
O=C(Nc1sc2c(c1C(=O)NCCCO)CCCC2)c1ccccc1	none
COc1ccc(S(=O)(=O)NC(C)C)cc1C(=O)N1CCOCC1	none
CCCNc1nc(-c2ccccc2)c(C(=O)OCC)cc1C#N	none
CCN(CC)CCCNc1oc(-c2cccc(Cl)c2)nc1C#N	TRPC6 inhibitor -6.1 | HEK293 MPD ctr-2 inactive | HEK293 MPD ctr 2-2 inactive | TRPC4 ctr mod inactive | TRPC4/MOR inh 2 34% | TRPC6 inh conf 54% | TRPC6 act confirm inactive
OCCNc1nc(Nc2ccccc2)nc(Nc2ccccc2)n1	none
COC(=O)c1cc(NC(=O)CSc2nnc(N)s2)ccc1Cl	TRPC6 inhibitor -7.1 | HEK293 MPD ctr-2 inactive | HEK293 MPD ctr 2-2 inactive | TRPC4 ctr mod inactive | TRPC4/MOR inh 2 inactive | TRPC6 inh conf inactive | TRPC6 act confirm inactive
O=C(O)Cn1c(SCCOc2ccc(Cl)cc2)nc2ccccc21	none
COc1cccc(NC(=S)N(CCCN2CCCC2)Cc2cccn2Cc2ccc(Cl)cc2)c1	TRPC6 inhibitor -5.3 | HEK293 MPD ctr-2 inactive | HEK293 MPD ctr 2-2 inactive | TRPC4 ctr mod inactive | TRPC4/MOR inh 2 62% | TRPC6 inh conf 48% | TRPC6 act confirm inactive
CC(C)CNC(=O)[C@H]1N2C(=O)c3ccccc3C2SC1(C)C (stereo not given in full)	none
Nc1cc2ccncc2c2ccccc12	TRPC6 inhibitor -11 | HEK293 MPD ctr-2 -380.0% | HEK293 MPD ctr 2-2 77.5% | TRPC4 ctr mod -71.5% | TRPC4/MOR inh 2 85.5% | TRPC6 inh conf 74.0% | TRPC6 act confirm inactive
CC(=O)Oc1c(/C=C(\C#N)C(N)=O)[nH]c2ccccc12	TRPC6 act 27 | HEK293 MPD ctr-2 657.0% | HEK293 MPD ctr 2-2 inactive | TRPC4 ctr mod 169.5% | TRPC4/MOR inh 2 inactive | TRPC6 inh conf inactive | TRPC6 act confirm 170.0%
Cc1ccn2cc(CNS(=O)(=O)c3ccc4ccccc4c3)nc2c1	none
CC(=O)CSc1nnc(-c2ccco2)n1-c1ccccc1	none

From PubChem
